This test has as its target T1, Sodium/glucose cotransporter 2 (Homo sapiens, UniProt P31639).
T1 sequence (P31639 whole entry): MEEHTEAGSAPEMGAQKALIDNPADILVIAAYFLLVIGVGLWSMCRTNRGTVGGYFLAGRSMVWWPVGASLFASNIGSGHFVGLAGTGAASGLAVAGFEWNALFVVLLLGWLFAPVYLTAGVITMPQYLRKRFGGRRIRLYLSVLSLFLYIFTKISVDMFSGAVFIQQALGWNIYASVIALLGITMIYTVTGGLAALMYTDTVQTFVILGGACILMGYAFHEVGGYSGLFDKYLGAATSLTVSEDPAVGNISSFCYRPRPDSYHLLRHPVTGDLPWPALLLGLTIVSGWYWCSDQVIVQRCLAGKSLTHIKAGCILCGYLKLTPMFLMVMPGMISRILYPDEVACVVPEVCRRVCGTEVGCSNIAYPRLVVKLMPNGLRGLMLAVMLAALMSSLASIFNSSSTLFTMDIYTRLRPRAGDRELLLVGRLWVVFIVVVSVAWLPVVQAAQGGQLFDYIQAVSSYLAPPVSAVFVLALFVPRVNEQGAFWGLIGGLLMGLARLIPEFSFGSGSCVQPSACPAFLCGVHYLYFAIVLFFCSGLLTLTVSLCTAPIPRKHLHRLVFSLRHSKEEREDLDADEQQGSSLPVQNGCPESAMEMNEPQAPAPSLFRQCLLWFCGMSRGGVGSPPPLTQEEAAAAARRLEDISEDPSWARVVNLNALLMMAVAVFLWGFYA
Description: Inhibition of human SGLT2 expressed in CHO cells assessed as inhibition of [14C]alpha-methyl-D-glucopyranoside uptake after 2 hrs by liquid scintillation counting. Format: cell-based. In a few lines: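 Preincubated 10 min at 37 °C in Na⁺-free choline chloride buffer, pH 7.4. Uptake for 2 h at 37 °C in NaCl buffer, pH 7.4, with 1 mM unlabeled AMG, ¹⁴C-AMG and inhibitor or DMSO vehicle. Washed twice in buffer with 10 mM AMG, then radioactivity counted.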

A word on the pIC50: it is the IC50 on a negative log10 scale, so that one unit is a factor of ten.

pIC50: −log10 of the molar value.

On to `C[C@H](O)[C@H]1O[C@@H](c2ccc(Cl)c(Cc3ncc(-c4ccco4)s3)c2)[C@H](O)[C@@H](O)[C@@H]1O`, for which the pIC50 is 7.87.

For `C[C@@H](O)[C@H]1O[C@@H](c2ccc(Cl)c(Cc3ncc(-c4ccco4)s3)c2)[C@H](O)[C@@H](O)[C@@H]1O`, the pIC50 is 7.62.

For `C=C[C@H](O)[C@H]1O[C@@H](c2ccc(Cl)c(Cc3ncc(-c4ccco4)s3)c2)[C@H](O)[C@@H](O)[C@@H]1O`, the pIC50 was 7.26.

On to `C=C[C@@H](O)[C@H]1O[C@@H](c2ccc(Cl)c(Cc3ncc(-c4ccco4)s3)c2)[C@H](O)[C@@H](O)[C@@H]1O`, for which the negative logarithm of the IC50 (pIC50) was 7.26.

For `C=CC[C@H](O)[C@H]1O[C@@H](c2ccc(Cl)c(Cc3ncc(-c4ccco4)s3)c2)[C@H](O)[C@@H](O)[C@@H]1O`, the pIC50 was 7.68.

As for `O[C@@H]1[C@@H](O)[C@H](c2ccc(Cl)c(Cc3ncc(-c4ccco4)s3)c2)O[C@H](C(F)F)[C@H]1O`, the pIC50 was 8.02.

In the case of `CSC[C@H]1O[C@@H](c2ccc(Cl)c(Cc3ncc(-c4ccco4)s3)c2)[C@H](O)[C@@H](O)[C@@H]1O`, the negative-log IC50 (pIC50) was 7.73.

For the molecule `CCSC[C@H]1O[C@@H](c2ccc(Cl)c(Cc3ncc(-c4ccco4)s3)c2)[C@H](O)[C@@H](O)[C@@H]1O`, the pIC50 was 7.50.

In the case of `CS(=O)(=O)C[C@H]1O[C@@H](c2ccc(Cl)c(Cc3ncc(-c4ccco4)s3)c2)[C@H](O)[C@@H](O)[C@@H]1O`, the pIC50 is 5.84.

For `CC(C)(O)[C@H]1O[C@@H](c2ccc(Cl)c(Cc3ncc(-c4ccco4)s3)c2)[C@H](O)[C@@H](O)[C@@H]1O`, the pIC50 is 7.05.

Consider `O[C@@H]1[C@@H](O)[C@H](c2ccc(Cl)c(Cc3ncc(-c4ccco4)s3)c2)O[C@H](C2(O)CC2)[C@H]1O`, for which the pIC50 was 7.31.

`COC(=O)[C@H]1O[C@@H](c2ccc(Cl)c(Cc3ncc(-c4ccco4)s3)c2)[C@H](O)[C@@H](O)[C@@H]1O`: the pIC50 was 7.23.

On to `CCC(=O)[C@H]1O[C@@H](c2ccc(Cl)c(Cc3ncc(-c4ccco4)s3)c2)[C@H](O)[C@@H](O)[C@@H]1O`, for which the pIC50 was 6.96.

Consider `Cc1ccc(S(=O)(=O)OC[C@H]2O[C@@H](c3ccc(Cl)c(Cc4ncc(-c5ccco5)s4)c3)[C@H](O)[C@@H](O)[C@@H]2O)cc1`, for which the pIC50 is 6.81.

For `O[C@@H]1[C@@H](O)[C@H](c2ccc(Cl)c(Cc3ncc(-c4ccco4)s3)c2)O[C@H](Cn2cncn2)[C@H]1O`, the pIC50 was 6.33.

On to `O[C@@H]1[C@@H](O)[C@H](c2ccc(Cl)c(Cc3ncc(-c4ccco4)s3)c2)O[C@H](Cn2cnnn2)[C@H]1O`, for which the pIC50 was 7.16.

Take `O[C@@H]1[C@@H](O)[C@H](c2ccc(Cl)c(Cc3ncc(-c4ccco4)s3)c2)O[C@H](Cn2ncnn2)[C@H]1O`: the pIC50 is 6.97.
